This note sets out measurements from ChEMBL document CHEMBL3351398, “Discovery of a Potent and Selective DGAT1 Inhibitor with a Piperidinyl-oxy-cyclohexanecarboxylic Acid Moiety” (ACS Med Chem Lett, 2014).

In one series the test system is Rattus norvegicus. Kind of series: Inhibition of plasma triglyceride accumulation in Sprague-Dawley rat at 10 mg/kg, po dosed 2 hrs before lipid challenge and measured at 18 hrs by lipid tolerance test. It is filed as functional.
Series [1] in a line: Solubility in PBS buffer at pH 7. It is filed as physicochemical. The essentials: (§1)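 High-throughput solubility test in PBS buffer at pH 2 and at pH 7. Free form and salt forms (TFA, formate, ammonium) were tested separately.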
A short description of series [2]: Solubility in PBS buffer at pH 2. It is filed as physicochemical. The essentials: as §1
Series [3] has as its target T1, Diacylglycerol O-acyltransferase 1 (Mus musculus, UniProt Q9Z2A7).
T1 sequence (Q9Z2A7 whole entry): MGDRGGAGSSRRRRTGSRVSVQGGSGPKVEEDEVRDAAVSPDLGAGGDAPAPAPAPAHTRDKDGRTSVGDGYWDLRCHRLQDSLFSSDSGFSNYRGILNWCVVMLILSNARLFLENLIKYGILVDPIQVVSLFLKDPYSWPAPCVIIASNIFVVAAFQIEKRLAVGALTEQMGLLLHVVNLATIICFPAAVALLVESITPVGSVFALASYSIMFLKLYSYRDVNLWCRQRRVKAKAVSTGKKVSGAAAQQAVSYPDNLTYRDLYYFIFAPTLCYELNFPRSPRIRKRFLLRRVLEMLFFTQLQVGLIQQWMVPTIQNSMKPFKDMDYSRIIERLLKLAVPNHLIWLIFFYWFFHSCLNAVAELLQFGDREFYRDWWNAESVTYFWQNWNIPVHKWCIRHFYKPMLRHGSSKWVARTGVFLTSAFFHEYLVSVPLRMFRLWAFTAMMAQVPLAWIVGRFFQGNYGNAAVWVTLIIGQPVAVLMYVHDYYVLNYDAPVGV
Briefly: Inhibition of mouse DGAT1.

The species entered for series [4] is Homo sapiens. Briefly: Selectivity index, ratio of Ki for human A2A receptor to KI IC50 for human DGAT1.
For series [5], the target named is T2, Sterol O-acyltransferase 1 (Homo sapiens) (UniProt P35610).
T2 sequence (whole entry): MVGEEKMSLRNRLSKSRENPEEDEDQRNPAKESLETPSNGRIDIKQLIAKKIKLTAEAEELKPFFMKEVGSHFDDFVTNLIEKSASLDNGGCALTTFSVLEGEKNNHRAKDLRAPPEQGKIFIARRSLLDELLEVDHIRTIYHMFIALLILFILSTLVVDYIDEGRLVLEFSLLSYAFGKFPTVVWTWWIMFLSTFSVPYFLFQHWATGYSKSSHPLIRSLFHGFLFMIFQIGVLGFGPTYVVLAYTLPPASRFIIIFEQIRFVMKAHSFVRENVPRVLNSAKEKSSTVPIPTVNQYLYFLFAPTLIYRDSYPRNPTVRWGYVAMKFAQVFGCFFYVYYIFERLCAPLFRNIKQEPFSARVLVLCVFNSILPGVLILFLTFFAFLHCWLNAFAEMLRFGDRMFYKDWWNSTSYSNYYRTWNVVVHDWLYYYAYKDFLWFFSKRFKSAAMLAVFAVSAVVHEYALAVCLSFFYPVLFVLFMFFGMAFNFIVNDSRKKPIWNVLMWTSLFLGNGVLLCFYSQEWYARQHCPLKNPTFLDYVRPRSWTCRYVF
Kind of series: Inhibition of human ACAT1 at 10 uM. The essentials:
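Human ACAT1 inhibition was tested at a single concentration of 10 μM. The value is reported as percent inhibition.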

The target in series [6] is T3, Sterol O-acyltransferase 1 (Homo sapiens, UniProt P35610).
T3 sequence (P35610 whole entry): T2 sequence (whole entry)
Briefly: Inhibition of human ACAT1.

Series [7] has as its target Voltage-gated inwardly rectifying potassium channel KCNH2 (Homo sapiens, UniProt Q12809). Briefly: Displacement of radiolabeled MK499 from human ERG. The essentials: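 hERG off-target activity was measured in a competitive binding assay against radiolabeled MK-499. The value is reported as Ki.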
Series [8] deals with T4, Diacylglycerol O-acyltransferase 1 (Homo sapiens, UniProt O75907).
T4 sequence (O75907 whole entry): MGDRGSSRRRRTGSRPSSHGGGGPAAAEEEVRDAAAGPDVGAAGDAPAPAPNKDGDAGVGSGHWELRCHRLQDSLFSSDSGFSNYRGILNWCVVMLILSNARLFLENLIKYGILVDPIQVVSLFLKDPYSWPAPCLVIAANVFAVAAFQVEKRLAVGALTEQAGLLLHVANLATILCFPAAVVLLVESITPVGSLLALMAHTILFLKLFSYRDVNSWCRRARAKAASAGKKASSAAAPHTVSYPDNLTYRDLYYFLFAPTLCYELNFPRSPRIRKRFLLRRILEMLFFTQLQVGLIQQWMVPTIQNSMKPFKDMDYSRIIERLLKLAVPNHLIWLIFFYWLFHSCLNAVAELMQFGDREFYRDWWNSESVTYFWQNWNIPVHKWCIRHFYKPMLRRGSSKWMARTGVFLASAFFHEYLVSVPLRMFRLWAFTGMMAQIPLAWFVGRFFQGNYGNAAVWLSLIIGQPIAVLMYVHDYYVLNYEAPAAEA
Briefly: Inhibition of human DGAT1.

Series [9] has as its system Mus musculus. Kind of series: Inhibition of plasma triglyceride accumulation in mouse at 10 mg/kg, po dosed 2 hrs before lipid challenge and measured at 18 hrs by lipid tolerance test. It is filed as functional. The essentials: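 Mouse lipid tolerance test measuring plasma triglyceride excursion. Dosing was 10 mpk oral, with triglyceride reduction read at 18 h.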

The target of a further series is Adenosine receptor A2a (Homo sapiens, UniProt P29274). Briefly: Binding affinity to human A2A receptor. The essentials: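 Recombinant human A2A receptor was tested in an in-house radioligand competition binding assay. The value is reported as Ki.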
Series [10] has as its system Homo sapiens. Kind of series: Reduction in fasting triglyceride levels in familial chylomicronemia syndrome patient at 20 mg dosed daily. It is filed as functional.
Series [11] has as its system Mus musculus. Briefly: Reduction in food intake in wild type mouse at 10 mg/kg, po dosed daily for 6 days measured starting from day 3. It is filed as functional, organism-based. On the set-up: dose 10 mg/kg. The essentials:
(§2)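 Wild-type and DGAT1 knockout mice were dosed daily at 10 mpk for six days. Cumulative body weight gain and food intake were compared with vehicle-treated groups of the same genotype.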

Series [12] concerns Mus musculus. Briefly: Reduction in food intake in DGAT1 knockout mouse at 10 mg/kg, po dosed daily for 6 days. It is filed as functional, organism-based. On the set-up: dose 10 mg/kg. The essentials: as §2
The test system of series [13] is Mus musculus. Briefly: Reduction in cumulative body weight gain in wild type mouse at 10 mg/kg, po dosed daily for 6 days measured starting from day 3. The format is functional, organism-based. Further details: dose 10 mg/kg. The essentials: (§3)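 Wild-type and DGAT1 knockout mice were dosed daily at 10 mpk for six days. Cumulative body weight gain and food intake were compared with vehicle-treated groups.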

For series [14], the system named is Mus musculus. Kind of series: Reduction in cumulative body weight gain in DGAT1 knockout mouse at 10 mg/kg, po dosed daily for 6 days. It is filed as functional, organism-based. Further details: dose 10 mg/kg. The essentials: as §3

Structures are written as SMILES. pIC50, pKi: −log10 of the molar value. Active and inactive are the calls of the source. The rule behind the calls is not given here.

Chain of Voltage-gated inwardly rectifying potassium channel KCNH2 (Q12809 whole entry): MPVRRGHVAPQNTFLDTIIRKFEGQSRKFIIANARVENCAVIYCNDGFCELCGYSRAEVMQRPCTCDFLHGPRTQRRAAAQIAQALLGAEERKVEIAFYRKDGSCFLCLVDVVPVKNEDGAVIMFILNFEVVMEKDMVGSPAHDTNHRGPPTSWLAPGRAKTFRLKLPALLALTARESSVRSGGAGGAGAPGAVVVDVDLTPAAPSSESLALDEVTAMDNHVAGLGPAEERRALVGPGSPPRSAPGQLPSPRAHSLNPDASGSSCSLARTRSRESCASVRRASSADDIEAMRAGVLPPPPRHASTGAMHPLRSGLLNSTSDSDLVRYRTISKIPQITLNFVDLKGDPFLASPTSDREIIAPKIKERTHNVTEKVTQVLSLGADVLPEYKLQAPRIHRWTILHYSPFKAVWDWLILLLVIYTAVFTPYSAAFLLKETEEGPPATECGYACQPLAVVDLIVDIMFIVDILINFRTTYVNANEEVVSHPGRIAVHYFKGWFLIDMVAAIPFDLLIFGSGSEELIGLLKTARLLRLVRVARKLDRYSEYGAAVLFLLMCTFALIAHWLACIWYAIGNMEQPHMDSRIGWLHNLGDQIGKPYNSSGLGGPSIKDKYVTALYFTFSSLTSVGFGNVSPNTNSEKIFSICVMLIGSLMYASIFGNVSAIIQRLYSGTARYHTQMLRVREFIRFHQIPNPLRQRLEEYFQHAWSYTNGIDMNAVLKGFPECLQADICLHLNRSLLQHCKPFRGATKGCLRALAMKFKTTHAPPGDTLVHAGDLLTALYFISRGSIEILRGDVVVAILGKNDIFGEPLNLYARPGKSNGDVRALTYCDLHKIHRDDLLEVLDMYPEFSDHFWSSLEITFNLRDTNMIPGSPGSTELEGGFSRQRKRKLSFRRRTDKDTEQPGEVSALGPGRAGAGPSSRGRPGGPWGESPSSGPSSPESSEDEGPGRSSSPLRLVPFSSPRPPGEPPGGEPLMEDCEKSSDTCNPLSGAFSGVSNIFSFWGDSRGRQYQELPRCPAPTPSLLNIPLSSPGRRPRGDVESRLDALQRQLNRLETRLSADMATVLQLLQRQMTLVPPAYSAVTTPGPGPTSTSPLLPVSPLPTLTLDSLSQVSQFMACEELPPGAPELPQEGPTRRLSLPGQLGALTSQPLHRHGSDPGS
Chain of Adenosine receptor A2a (P29274 whole entry): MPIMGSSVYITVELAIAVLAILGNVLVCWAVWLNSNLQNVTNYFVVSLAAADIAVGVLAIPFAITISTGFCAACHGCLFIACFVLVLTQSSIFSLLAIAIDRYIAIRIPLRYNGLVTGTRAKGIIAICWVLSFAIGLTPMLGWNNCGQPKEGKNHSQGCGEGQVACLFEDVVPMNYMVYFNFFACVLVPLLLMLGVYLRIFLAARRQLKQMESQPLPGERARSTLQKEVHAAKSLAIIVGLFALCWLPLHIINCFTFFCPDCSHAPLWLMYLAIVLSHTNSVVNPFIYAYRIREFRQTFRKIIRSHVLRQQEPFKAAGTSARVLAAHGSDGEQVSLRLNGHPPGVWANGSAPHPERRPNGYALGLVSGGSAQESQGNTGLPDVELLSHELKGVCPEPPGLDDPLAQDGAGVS

In the case of `CC1(C)Oc2ncnc(N)c2N=C1c1ccc([C@H]2CC[C@H](CC(=O)O)CC2)cc1`, the inhibition in vivo – broadly, the percentage by which the read-out fell short of the control – at 10 mg/kg with Rattus norvegicus came out at 100%.

Turning to `O=C(O)C(F)(F)F.O=C(O)[C@H]1CC[C@H](OC2CCN(c3ccc(-c4nc5cc(C(F)(F)F)ccc5[nH]4)cn3)CC2)CC1`, the solubility – broadly, how much of the substance goes into solution per volume – in [1] was 151 µM; in series [2], 130 µM.

For `O=C(O)[C@H]1CC[C@H](OC2CCN(c3ccc(-c4nc5cc(Cl)ccc5[nH]4)cn3)CC2)CC1`, the figures for the pIC50 in series [3], in series [6] and in series [8] were 7.54, below 5.00 and 8.54, respectively. The Selectivity ratio in the series listed under Homo sapiens [4] is above 1000. Also, in [5], the inhibition (commonly the change of the read-out against control, counted positive when it falls) was 4%. The pKi (commonly the Ki on a negative log10 scale, so that one unit is a factor of ten) in [7] is 5.40; at Adenosine receptor A2a it was 5.46. Besides, at 10 mg/kg the inhibition in vivo in the series on Mus musculus [9] was 75%.

As for `O=C(O)C[C@H]1CC[C@H](c2ccc(-c3ccc(Nc4ccc(C(F)(F)F)nc4)cn3)cc2)CC1` [PRADIGASTAT], in the series on Homo sapiens [10], the “inhibition (INH)” value is recorded as 40%.

For the compound `O=C(O)[C@H]1CC[C@@H](OC2CCN(c3ccc(-c4nc5cc(Cl)ccc5[nH]4)cn3)CC2)CC1`, the pIC50 (as a rule, the IC50 on a negative log10 scale, so that one unit is a factor of ten) in series [3] is 7.96; in series [6], below 5.00; in series [8], 8.66. Besides, the inhibition in series [5] is 13%. Also, in [7], the pKi was 4.82. This compound came in with an inhibition in vivo at 10 mg/kg with Mus musculus [9] of 52%.

As to `O=C(O)[C@H]1CC[C@@H](OC2CCN(c3ccc(-c4nc5cc(F)ccc5[nH]4)cn3)CC2)CC1`, the negative-log IC50 (pIC50) in series [3] was 7.59; in [6], below 5.00; in [8] it was 8.24. Also, the Selectivity ratio in the series filed under Homo sapiens [4] was above 1000. Further, the inhibition in series [5] was -2%. The figures for the pKi (in [7]; on Adenosine receptor A2a) were 4.96 and below 5.00, respectively. Also, 10 mg/kg produced 55% inhibition in vivo in the series on Mus musculus [9].

In the case of `O=C(O)[C@H]1CC[C@@H](OC2CCN(c3ccc(-c4nc5cc(C(F)(F)F)ccc5[nH]4)cn3)CC2)CC1`, the pIC50 in series [3] was 8.10; in series [6], below 5.00; in series [8] it was 8.60. In addition, the Selectivity ratio in the series filed under Homo sapiens [4] is above 1000. Further, the inhibition in [5] stood at 22%. For the same compound, the negative-log Ki (pKi) in series [7] was 5.15; on Adenosine receptor A2a, 5.10. The inhibition in vivo at 10 mg/kg with Mus musculus [9] stood at 75%.

For `O=C(O)[C@H]1CC[C@H](OC2CCN(c3ccc(-c4nc5cc(F)ccc5[nH]4)cn3)CC2)CC1`, the pIC50 in series [3] is 6.96; in series [6], below 5.00. Moreover, the inhibition in series [5] came to 5%. Further, the pKi was below 4.22 in [7] and 5.01 at Adenosine receptor A2a.

`O=C(O)[C@H]1CC[C@H](OC2CCN(c3ccc(-c4nc5cc(C(F)(F)F)ccc5[nH]4)cn3)CC2)CC1`: in the series listed under Homo sapiens [4], the Selectivity ratio was above 1000. In addition, the inhibition in [5] came out at 23%. The result with Mus musculus [11] and in the series on Mus musculus [13] was Active. In addition, the result in the series with Mus musculus [12] and in the series on Mus musculus [14] was inactive.
